Data on three compounds can be found in BindingDB's records for doi:10.1016/j.ejmech.2011.01.016 (National Institute of Pharmaceutical Education and Research, 2011).

The target in the test is Reverse transcriptase (Human immunodeficiency virus 1, UniProt Q9WKE8). The test can be described thus: Inhibition of Human immunodeficiency virus 1 NL4.3 reverse transcriptase activity. The method, boiled down:
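Colorimetric HIV-1 reverse transcriptase inhibition assay run with a commercial RT assay kit per the manufacturer's protocol; nevirapine positive control; IC50 determined.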

SMILES strings stand for the structures.

As usually defined, the IC50 is the concentration at which inhibition is half-maximal. Low values mean greater potency in that assay, high ones weaker potency in that assay. `COc1cc2c(cc1O)-c1cc3ccc(OC)c(OC)c3c[n+]1CC2` [2-hydroxy-3,9,10-trimethoxy-5,6-dihydroisoquino[3,2-a]isoquinolinium] registered an IC50 of 171 µM. Turning to `COc1ccc2cc3[n+](cc2c1OC)CCc1cc2c(cc1-3)OCO2` [Berberinechloride], the IC50 was determined as 297 µM. `COc1cc2c(cc1O)CC[n+]1cc3c(OC)c(OC)ccc3cc1-2` [jatrorrhizine]: half-maximal inhibition (IC50) required 209 µM.
